Measurements gathered from unrelated publications.
Each line is one published result; the experiments were not run side by side.
Target: Dual specificity mitogen-activated protein kinase kinase 3 (MAP2K3, Homo sapiens, UniProt P46734)
Sequence (P46734 1-347, as in one of the studies): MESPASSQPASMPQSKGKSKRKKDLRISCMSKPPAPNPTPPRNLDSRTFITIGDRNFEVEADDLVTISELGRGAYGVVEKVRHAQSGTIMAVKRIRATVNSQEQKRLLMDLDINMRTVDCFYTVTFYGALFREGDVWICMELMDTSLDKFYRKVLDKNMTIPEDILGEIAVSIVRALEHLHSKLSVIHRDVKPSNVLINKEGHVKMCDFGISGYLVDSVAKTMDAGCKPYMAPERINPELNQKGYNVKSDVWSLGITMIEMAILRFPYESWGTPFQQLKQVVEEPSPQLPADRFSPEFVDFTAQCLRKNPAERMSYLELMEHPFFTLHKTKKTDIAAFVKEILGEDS

SMILES	effect on	method	tested at	remaining binding [%]
COc1cnc(Nc2cccc(S(N)(=O)=O)c2)nc1N1CCN(c2ccccc2)C(=O)C1	binding	competition with immobilised ligand	1 µM	84
COc1ccnn2ncc(-c3ccnc(N(C)C)n3)c12	binding	–	1 µM	71
O=C(Nc1c[nH]nc1C(=O)NC1CCNCC1)c1cc(F)cc(F)c1	binding	competition with immobilised ligand	1 µM	100
N[C@H]1CCN(c2nccc(-c3cnn4ncccc34)n2)C1	binding	–	1 µM	67
CCCOc1ccc([C@H]2[C@H](C(=O)O)[C@@H](c3ccc4c(c3)OCO4)CN2CC(=O)Nc2c(CC)cccc2CC)cc1	cell-free assay	competition with immobilised ligand	1 µM	60
C[C@@H](c1ccc(-n2cnc3c(N)ncnc32)cc1)N1CCc2nn(C)c(Cc3ccccc3)c2C1=O	binding	competition with immobilised ligand	0.1 µM	63
O=C(NCCCN1CCOCC1)c1ccc(Nc2nccc(-c3cc4ccccc4s3)n2)cc1	binding	competition with immobilised ligand	1 µM	47
N#CC1(c2ccccn2)CCN(Cc2cc(C(=O)N3CCCC3)c(=O)n3ccccc23)CC1	cell-free assay	competition with immobilised ligand	1 µM	81
Nc1ncc2c(n1)-c1c([nH]c3ccc(C#CC4CC4)cc13)CCCC2	binding	competition with immobilised ligand	1 µM	93
CN(c1nccc(-c2cnn3ncccc23)n1)C1CC1	binding	–	1 µM	93
O=C(c1ccc(Nc2ncc(Cl)c(-c3ccc(Cl)s3)n2)cc1)N1CCC(N2CCCC2)CC1	binding	competition with immobilised ligand	1 µM	15
CN(C)c1nccc(-c2cnc3ncccn23)n1	binding	–	1 µM	78
O=C(NCc1ncc(C(F)(F)F)cc1Cl)c1ccc2c(c1)C1(CCS(=O)(=O)CC1)[C@@H](C1CC1)N2S(=O)(=O)c1ccc(F)cc1	cell-free assay	competition with immobilised ligand	1 µM	73
CC1CCCN1c1nccc(-c2cnn3ncccc23)n1 (stereo not shown)	binding	–	1 µM	84
O=C(c1ccc(Nc2ncc(Cl)c(-c3cc4ccccc4s3)n2)cc1)N1CCC(N2CCCC2)CC1	binding	competition with immobilised ligand	1 µM	43
CN(C)c1ncnc(-c2ccc3nc(Nc4cc(CN5CCN(C(=O)CC(F)(F)F)CC5)ccn4)[nH]c3c2)c1Cl	cell-free assay	competition with immobilised ligand	1 µM	73
FC(F)(F)Oc1cccc(-c2cnc3ccc(-c4ccncc4)nn23)c1	cell-free assay	competition with immobilised ligand	5 µM	35
CN(C)C(=O)Cn1cc(-c2nc([C@@](C)(c3ccc(-c4cnc(N)nc4)cc3)C3CC3)no2)cn1	cell-free assay	competition with immobilised ligand	1 µM	83
F[C@@H]1CCN(c2nccc(-c3cnn4ncccc34)n2)C1	binding	–	1 µM	83
C=CC(=O)N1CCC(C(=O)NCC(=O)N2CCN(c3nc(-c4cnc(N)nc4C(F)F)nc(N4CCOCC4)n3)CC2)CC1	binding	competition with immobilised ligand	1 µM	59
CN(C)c1nccc(-c2cnn3ncccc23)n1	binding	–	1 µM	51
CO[C@@H](C)c1c(Nc2ccc([C@H](N(C)C(=O)C3CCS(=O)(=O)CC3)C(F)(F)F)cc2)cnc2cc(Cl)nn12	cell-free assay	competition with immobilised ligand	1 µM	93
